Test results: the M2OR odorant receptor database

Columns and labels:
Details in all cases: stereoisomer not certain
UniProt Q924H8 = biological target: T1, UniProt Q924H8
T1 sequence (whole entry): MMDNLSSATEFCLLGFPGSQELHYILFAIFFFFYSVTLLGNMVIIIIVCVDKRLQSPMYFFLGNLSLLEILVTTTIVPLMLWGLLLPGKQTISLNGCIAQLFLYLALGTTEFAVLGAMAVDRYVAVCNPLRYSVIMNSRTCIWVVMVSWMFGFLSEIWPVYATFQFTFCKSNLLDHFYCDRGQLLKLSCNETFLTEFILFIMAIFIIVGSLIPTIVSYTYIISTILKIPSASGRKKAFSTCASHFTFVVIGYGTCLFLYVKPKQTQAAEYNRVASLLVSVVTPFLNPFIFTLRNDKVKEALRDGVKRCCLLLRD
How it was run: (§1)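 Each receptor–molecule pair is labelled responsive or non-responsive (inactive) according to whether the original authors judged the measured signal statistically different from baseline. The data were taken from the main text and supplementary material of published papers and checked for typos and inconsistencies. Assay methods differed by source, with transient luciferase assays in mammalian cell lines being common.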

UniProt Q924X8 = biological target: T2, UniProt Q924X8
T2 sequence (whole entry): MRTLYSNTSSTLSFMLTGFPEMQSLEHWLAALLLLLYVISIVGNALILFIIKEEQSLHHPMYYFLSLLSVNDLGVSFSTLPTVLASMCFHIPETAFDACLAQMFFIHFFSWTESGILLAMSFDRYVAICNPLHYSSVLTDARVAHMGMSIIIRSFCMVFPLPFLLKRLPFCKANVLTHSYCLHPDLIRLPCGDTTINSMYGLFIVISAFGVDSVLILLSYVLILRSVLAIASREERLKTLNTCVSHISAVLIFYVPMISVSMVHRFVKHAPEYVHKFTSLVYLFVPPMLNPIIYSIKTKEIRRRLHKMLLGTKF
How it was run: as §1

UniProt Q9EPN9 = biological target: T3, UniProt Q9EPN9
T3 sequence (whole entry): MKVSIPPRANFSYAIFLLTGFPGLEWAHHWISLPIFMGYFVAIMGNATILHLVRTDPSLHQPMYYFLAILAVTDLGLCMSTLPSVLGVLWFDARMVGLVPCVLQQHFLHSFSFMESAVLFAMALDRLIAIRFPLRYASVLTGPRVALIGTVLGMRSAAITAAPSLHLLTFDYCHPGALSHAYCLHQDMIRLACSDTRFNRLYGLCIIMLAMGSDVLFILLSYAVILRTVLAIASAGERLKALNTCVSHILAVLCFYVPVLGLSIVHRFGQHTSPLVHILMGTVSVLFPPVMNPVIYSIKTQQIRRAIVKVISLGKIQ
How it was run: as §1

UniProt Q9R0K2 = biological target: UniProt Q9R0K2
Sequence of UniProt Q9R0K2 (Q9R0K2 as listed by the source): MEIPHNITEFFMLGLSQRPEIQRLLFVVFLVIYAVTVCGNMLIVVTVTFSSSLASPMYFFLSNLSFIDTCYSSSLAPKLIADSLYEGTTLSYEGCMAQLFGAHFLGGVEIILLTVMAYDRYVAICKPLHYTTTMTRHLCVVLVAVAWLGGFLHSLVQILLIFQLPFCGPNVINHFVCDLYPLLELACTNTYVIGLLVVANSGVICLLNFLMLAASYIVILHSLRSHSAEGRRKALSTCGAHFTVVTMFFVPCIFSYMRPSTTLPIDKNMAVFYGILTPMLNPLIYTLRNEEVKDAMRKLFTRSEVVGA
How it was run: as §1

UniProt Q9WU86 = biological target: T4, UniProt Q9WU86
T4 sequence (whole entry): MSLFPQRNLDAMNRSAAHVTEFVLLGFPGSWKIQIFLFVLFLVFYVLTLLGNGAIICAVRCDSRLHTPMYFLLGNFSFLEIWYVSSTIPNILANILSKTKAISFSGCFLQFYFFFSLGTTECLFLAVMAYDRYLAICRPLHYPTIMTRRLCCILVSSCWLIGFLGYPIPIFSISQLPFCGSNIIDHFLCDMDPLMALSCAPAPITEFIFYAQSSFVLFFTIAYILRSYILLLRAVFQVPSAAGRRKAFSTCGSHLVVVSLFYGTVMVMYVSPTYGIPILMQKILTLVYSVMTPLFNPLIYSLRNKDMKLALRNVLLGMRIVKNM
How it was run: as §1

UniProt Q9WU94 = biological target: T5, UniProt Q9WU94
T5 sequence (whole entry): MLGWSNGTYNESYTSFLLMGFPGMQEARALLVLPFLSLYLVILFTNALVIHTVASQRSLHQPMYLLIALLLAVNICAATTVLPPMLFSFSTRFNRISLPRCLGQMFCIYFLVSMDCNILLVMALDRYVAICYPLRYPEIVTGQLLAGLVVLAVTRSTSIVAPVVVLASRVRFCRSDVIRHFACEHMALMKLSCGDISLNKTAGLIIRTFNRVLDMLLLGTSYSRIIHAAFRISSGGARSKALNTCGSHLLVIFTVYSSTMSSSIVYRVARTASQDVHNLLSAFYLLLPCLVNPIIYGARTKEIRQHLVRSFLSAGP
How it was run: as §1

UniProt Q9WVD7 = biological target: T6, UniProt Q9WVD7
T6 sequence (whole entry): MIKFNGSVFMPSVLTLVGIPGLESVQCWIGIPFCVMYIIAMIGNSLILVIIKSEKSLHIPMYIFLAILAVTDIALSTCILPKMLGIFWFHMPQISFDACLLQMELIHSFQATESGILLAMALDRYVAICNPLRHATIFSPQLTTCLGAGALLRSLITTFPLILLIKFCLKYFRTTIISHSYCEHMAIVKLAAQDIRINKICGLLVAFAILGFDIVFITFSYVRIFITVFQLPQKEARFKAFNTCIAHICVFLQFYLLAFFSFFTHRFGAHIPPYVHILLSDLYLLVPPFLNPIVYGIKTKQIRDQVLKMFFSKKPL
How it was run: as §1

UniProt Q9WVD9 = biological target: UniProt Q9WVD9
Sequence of UniProt Q9WVD9 (Q9WVD9 as listed by the source): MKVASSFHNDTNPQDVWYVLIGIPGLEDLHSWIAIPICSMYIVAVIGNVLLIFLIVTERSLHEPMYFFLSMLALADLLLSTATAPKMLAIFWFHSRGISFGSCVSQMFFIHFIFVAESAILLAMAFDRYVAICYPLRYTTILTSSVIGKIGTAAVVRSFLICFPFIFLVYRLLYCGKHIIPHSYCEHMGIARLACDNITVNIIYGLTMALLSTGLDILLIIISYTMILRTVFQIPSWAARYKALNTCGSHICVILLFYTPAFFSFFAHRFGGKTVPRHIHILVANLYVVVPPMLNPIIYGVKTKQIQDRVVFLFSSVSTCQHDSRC
How it was run: as §1

UniProt Q9WVN5 = biological target: T7, UniProt Q9WVN5
T7 sequence (whole entry): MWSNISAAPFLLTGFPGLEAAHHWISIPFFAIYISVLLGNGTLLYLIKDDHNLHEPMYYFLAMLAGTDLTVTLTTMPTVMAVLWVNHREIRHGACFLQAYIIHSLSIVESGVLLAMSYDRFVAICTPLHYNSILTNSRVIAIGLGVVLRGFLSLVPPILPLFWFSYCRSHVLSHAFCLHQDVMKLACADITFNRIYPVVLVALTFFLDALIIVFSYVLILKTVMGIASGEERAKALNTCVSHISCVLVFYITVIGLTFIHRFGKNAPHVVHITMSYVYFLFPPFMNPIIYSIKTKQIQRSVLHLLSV
How it was run: as §1

UniProt Q99NH4 = biological target: T8, UniProt Q99NH4
T8 sequence (whole entry): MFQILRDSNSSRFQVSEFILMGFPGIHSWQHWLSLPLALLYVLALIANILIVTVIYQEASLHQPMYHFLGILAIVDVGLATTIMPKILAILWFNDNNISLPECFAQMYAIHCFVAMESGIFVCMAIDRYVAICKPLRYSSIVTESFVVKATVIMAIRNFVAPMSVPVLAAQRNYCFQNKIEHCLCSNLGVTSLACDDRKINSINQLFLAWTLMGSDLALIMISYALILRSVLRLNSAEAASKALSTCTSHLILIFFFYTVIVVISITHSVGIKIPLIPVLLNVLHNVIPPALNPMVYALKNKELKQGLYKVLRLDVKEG
How it was run: as §1
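Also: active if original authors judged signal statistically different from baseline.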

| SMILES | odorant receptor agonist call (UniProt Q924H8) | odorant receptor agonist call (UniProt Q924X8) | odorant receptor agonist call (UniProt Q9EPN9) | odorant receptor agonist call (UniProt Q9R0K2) | odorant receptor agonist call (UniProt Q9WU86) | odorant receptor agonist call (UniProt Q9WU94) | odorant receptor agonist call (UniProt Q9WVD7) | odorant receptor agonist call (UniProt Q9WVD9) | odorant receptor agonist call (UniProt Q9WVN5) | odorant receptor agonist call (UniProt Q99NH4) |
| --- | --- | --- | --- | --- | --- | --- | --- | --- | --- | --- |
| CCc1ccccc1O | inactive | – | – | – | – | – | – | – | – | – |
| CCCCCCCCCO | inactive | inactive | inactive | inactive | inactive | inactive | active | inactive | inactive | – |
| CC(=O)OCc1ccccc1 | inactive | – | inactive | inactive | inactive | – | – | inactive | inactive | – |
| CCCCCC1=C(C)CCC1=O | inactive | – | inactive | inactive | inactive | – | – | inactive | inactive | – |
| CCCCCCCCO | inactive | inactive | inactive | inactive | inactive | inactive | active | inactive | inactive | – |
| CCCCCOC(=O)CCCCC | inactive | – | inactive | inactive | inactive | – | – | inactive | inactive | – |
| CCCCCCO | inactive | inactive | inactive | inactive | inactive | inactive | inactive | inactive | inactive | inactive |
| CCCCCCC(C)O (stereo not given) | inactive | – | – | – | – | – | – | – | – | – |
| CCCCC(=O)O | inactive | inactive | inactive | inactive | inactive | inactive | inactive | inactive | active | inactive |
| C=CC(=O)CCCCC | inactive | – | – | – | – | – | – | – | – | – |
| CC=Cc1ccc(OC)cc1 | inactive | – | – | – | – | – | – | – | – | – |
| CC1(C)CC(=O)CC(=O)C1 | inactive | – | – | – | – | – | – | – | – | – |
| CCCCCCCCC(=O)O | inactive | inactive | inactive | inactive | inactive | inactive | active | inactive | inactive | active |
| O=C([O-])CCCCCCC(=O)[O-].[H+].[H+] | inactive | active | – | – | – | inactive | inactive | – | – | inactive |
| CCc1occc(=O)c1O | inactive | – | – | – | – | – | – | – | – | – |
| CC(=O)Oc1ccccc1 | inactive | – | inactive | inactive | active | – | – | inactive | inactive | – |
| CCCCCCCCCCO | inactive | – | inactive | inactive | inactive | – | – | inactive | inactive | inactive |
